Measured values published in ChEMBL document CHEMBL4706647, “Development and optimization of halogenated vinyl sulfones as Nrf2 activators for the treatment of Parkinson's disease” (Eur J Med Chem, 2021).
pEC50: −log10 of the molar value. Active and inactive are the calls of the source. The rule behind the calls is not given here.

Columns and labels:
[1] = molecular target: T1, Nuclear factor erythroid 2-related factor 2 (Mus musculus) (UniProt Q60795); test: Activation of Nrf2 in mouse BV-2 cells assessed as increase in HO1 mRNA expression after 6 hrs by RT-qPCR analysis; assay type: cell-based; conditions: filed as activator, dose 0.03-1 µM
T1 sequence (whole entry): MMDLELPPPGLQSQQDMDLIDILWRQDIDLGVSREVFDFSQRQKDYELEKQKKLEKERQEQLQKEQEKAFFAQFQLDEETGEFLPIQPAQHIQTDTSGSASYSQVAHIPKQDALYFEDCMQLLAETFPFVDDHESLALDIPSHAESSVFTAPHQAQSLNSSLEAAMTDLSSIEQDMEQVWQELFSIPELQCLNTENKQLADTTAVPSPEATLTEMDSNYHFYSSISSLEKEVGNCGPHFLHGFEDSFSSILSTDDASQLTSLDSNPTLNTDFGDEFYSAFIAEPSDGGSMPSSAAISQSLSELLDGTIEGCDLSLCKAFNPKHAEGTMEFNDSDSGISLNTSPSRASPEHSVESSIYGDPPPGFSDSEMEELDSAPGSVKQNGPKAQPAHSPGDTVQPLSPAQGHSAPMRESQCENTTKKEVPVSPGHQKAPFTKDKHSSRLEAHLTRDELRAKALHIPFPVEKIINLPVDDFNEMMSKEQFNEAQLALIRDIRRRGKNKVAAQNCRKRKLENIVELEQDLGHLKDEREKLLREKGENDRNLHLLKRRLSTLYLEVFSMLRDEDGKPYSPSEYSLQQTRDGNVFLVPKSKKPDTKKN
Summary of the method: (§1)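 BV-2 cells exposed to a range of concentrations for 6 h. Ho1, Gclc, Gclm and Sod1 mRNA quantified by RT-qPCR and expressed relative to vehicle-treated control. Mean ± SEM, n = 3; Student's t-test.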

[2] = system: BV-2; test: Inhibition of nitric oxide production in LPS-stimulated mouse BV-2 cells harboring Nrf2 siRNA at 100 nM cotreated with LPS for 24 hrs by griess assay
[3] = system: BV-2; test: Antiinflammatory activity in mouse BV-2 cells assessed as inhibition of LPS-induced nitric oxide production preincubated for 6 hrs followed by LPS stimulation and measured after 24 hrs by griess assay; assay type: functional, cell-based; conditions: dose 0.01-3 µM, time 30.0 hrs
Summary of the method: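 Nitrite in medium read by Griess reaction. BV-2 cells pretreated 6 h across a dose range, then given LPS for 24 h. Medium treated with 1% sulfanilamide in 5% phosphoric acid, then 0.1% N-1-naphthylethylenediamine, each 5 min at RT in the dark. A540 read and converted against a nitrite standard curve.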

[4] = system: Mus musculus; test: Neuroprotective activity in MPTP-induced C57BL/6 mouse model of Parkinson's disease assessed as […] TH-immunoreactive fiber density at 30 mg/kg, po pretreated for 1 day followed by MPTP challenge and subsequent compound dosing for 2 days measured 6 days post-MPTP challenge by immunohistochemistry; assay type: functional, organism-based; conditions: time 7.0 day
Summary of the method: (§2)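 Male C57BL/6 mice, 10 weeks old, 23–26 g, n = 10 per group. Dosed 30 mg/kg p.o. for 3 consecutive days in 10% N-methyl-2-pyrrolidone/20% Tween-80 in water. On day 2, MPTP-HCl 20 mg/kg i.p. given four times at 2 h intervals. Coat-hanger (scored 1–5, test done twice) and vertical grid tests run 6 days after MPTP. Brains taken next day for anti-TH immunohistochemistry (1:1000, DAB).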

[5] = molecular target: T1, Nuclear factor erythroid 2-related factor 2 (Mus musculus); test: Activation of Nrf2 in mouse BV-2 cells assessed as increase in Gclc mRNA expression after 6 hrs by RT-qPCR analysis; assay type: cell-based; conditions: filed as activator, dose 0.03-1 µM; summary of the method: as §1
[6] = system: Mus musculus; test: Neuroprotective activity in MPTP-induced C57BL/6 mouse model of Parkinson's disease assessed as reduction in time to turn at 30 mg/kg, po pretreated for 1 day followed by MPTP challenge and subsequent compound dosing for 2 days measured 6 days post MPTP challenge by vertical grid test; assay type: functional, organism-based; conditions: time 7.0 day; summary of the method: as §2
[7] = molecular target: T1, Nuclear factor erythroid 2-related factor 2 (Mus musculus); test: Activation of Nrf2 in mouse BV-2 cells assessed as increase in GCLM expression at 10 uM after 6 hrs by Western blot analysis relative to control; assay type: cell-based; conditions: filed as activator
Summary of the method: (§3)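 BV-2 microglia grown in RPMI-1640 with 10% FBS, penicillin-streptomycin and 2 mM L-glutamine at 37 °C, 5% CO2. Cells exposed to a range of concentrations for 6 h, then HO-1, GCLC, GCLM and SOD1 protein measured by Western blot. Band intensity normalized to β-actin and given as fold of vehicle control. Mean ± SEM, n = 3, three separate experiments.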

[8] = system: BV-2; test: Antiinflammatory activity in mouse BV-2 cells assessed as inhibition of LPS-induced IL6 production preincubated for 6 hrs followed by LPS stimulation and measured after 24 hrs by ELISA; assay type: functional, cell-based; conditions: dose 0.02-2 µM, time 30.0 hrs
Summary of the method: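 BV-2 cells seeded in 12-well plates and pretreated 6 h with compound at […]. LPS then added for 24 h. TNF-α and IL-6 released into the medium quantified by ELISA. Mean ± SEM, n = 3, three separate experiments.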

[9] = molecular target: T2, Nuclear factor erythroid 2-related factor 2 (Homo sapiens, UniProt Q16236); test: Activation of Nrf2 (unknown origin) expressed in human U2OS cells co-expressing Keap1 assessed as increase in Nrf2 nuclear translocation incubated for 6 hrs under dark condition by pathhunter assay; assay type: cell-based
T2 sequence (Q16236 whole entry): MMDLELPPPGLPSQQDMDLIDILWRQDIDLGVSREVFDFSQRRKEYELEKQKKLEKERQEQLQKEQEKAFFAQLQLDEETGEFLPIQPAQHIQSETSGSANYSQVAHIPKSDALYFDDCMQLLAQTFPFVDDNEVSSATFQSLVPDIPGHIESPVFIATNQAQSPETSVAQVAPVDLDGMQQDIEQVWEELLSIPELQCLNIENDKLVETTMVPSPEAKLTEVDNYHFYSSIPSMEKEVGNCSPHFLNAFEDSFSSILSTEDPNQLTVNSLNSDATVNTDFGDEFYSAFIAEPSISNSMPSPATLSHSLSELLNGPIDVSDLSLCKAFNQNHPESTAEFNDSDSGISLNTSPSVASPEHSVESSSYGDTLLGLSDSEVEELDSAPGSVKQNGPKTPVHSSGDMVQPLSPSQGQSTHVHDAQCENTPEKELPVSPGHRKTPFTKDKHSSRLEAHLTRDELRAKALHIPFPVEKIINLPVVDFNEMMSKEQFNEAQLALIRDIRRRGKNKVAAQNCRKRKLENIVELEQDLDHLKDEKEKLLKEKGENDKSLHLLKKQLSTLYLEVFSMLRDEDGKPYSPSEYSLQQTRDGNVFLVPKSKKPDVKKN

[10] = molecular target: CYP2C9 (Homo sapiens, UniProt P11712); test: Inhibition of CYP2C9 (unknown origin) assessed as residual activity; assay type: ADME
[11] = molecular target: CYP3A4 (Homo sapiens, UniProt P08684); test: Inhibition of CYP3A4 (unknown origin) assessed as residual activity; assay type: ADME
[12] = molecular target: T1, Nuclear factor erythroid 2-related factor 2 (Mus musculus); test: Activation of Nrf2 in mouse BV-2 cells assessed as increase in GCLC expression after 6 hrs by Western blot analysis; assay type: cell-based; conditions: filed as activator, dose 0.02-10 µM; summary of the method: as §3
[13] = Cytotoxicity against mouse BV-2 cells assessed cell viability at 0.1 uM measured after 6 hrs by Ez-cytox reagent based assay relative to control; conditions: read-out: Activity
Summary of the method: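 BV-2 cells (1.0 × 10⁴/well) grown 24 h at 37 °C, 5% CO2, then treated 6 h at […]. Viability expressed as percent of control.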

CYP3A4, sequence (P08684 whole entry): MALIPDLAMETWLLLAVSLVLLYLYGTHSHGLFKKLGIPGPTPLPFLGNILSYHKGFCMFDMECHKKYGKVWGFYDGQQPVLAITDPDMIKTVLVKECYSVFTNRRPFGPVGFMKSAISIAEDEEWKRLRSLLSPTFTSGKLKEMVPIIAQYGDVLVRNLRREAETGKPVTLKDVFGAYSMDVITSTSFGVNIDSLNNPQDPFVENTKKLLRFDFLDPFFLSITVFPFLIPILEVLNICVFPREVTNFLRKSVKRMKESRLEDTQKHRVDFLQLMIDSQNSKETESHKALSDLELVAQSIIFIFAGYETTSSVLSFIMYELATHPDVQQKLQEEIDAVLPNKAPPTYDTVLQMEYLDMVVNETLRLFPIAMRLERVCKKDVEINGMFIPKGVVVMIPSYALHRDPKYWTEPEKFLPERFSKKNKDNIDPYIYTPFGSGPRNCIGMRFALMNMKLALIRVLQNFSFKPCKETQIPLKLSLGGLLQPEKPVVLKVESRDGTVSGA
CYP2C9, sequence (P11712 whole entry): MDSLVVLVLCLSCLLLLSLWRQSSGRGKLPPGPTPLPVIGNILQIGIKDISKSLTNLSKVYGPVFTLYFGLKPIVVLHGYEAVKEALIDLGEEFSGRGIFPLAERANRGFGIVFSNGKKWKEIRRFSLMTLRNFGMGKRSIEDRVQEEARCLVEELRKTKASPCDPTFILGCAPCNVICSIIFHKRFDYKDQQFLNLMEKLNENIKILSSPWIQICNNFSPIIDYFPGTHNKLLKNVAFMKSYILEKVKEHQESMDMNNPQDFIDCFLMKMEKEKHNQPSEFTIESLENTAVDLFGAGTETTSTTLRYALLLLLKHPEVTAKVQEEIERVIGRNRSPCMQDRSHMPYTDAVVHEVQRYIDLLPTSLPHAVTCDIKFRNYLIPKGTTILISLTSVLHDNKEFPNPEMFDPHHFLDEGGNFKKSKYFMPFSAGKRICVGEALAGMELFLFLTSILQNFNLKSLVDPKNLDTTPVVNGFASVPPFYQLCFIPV

## O=S(=O)(/C=C/c1ncccc1Cl)c1ccccc1Cl
[1]
  Activity: Dose-dependent effect
[2]
  inhibition: inactive
[3]
  inhibition: Dose-dependent effect
[4]
  Activity: Active
[5]
  Activity: Dose-dependent effect
[6]
  Activity: Active
[7]
  fold change (FC): 26.1
[8]
  inhibition: Dose-dependent effect
[9]
  pEC50: 7.59
[10]
  activity: 69.1%
[11]
  activity: 91.2%
[12]
  Activity: Dose-dependent effect
[13]
  viability at 6 h, 0.1 µM: 100%
